Entries after “also recorded” stand apart in the source; their conditions may differ.
How the values were obtained:
ULK3 = assay: Immunoblot in U266 MM cells; assay type: cell-based, Human; details: 6 h
Summary of the method: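 Lysates quantified by BCA; 30 μg protein run on 10–15% SDS-PAGE (100 V, 2 h) and transferred to PVDF. Membranes blocked 1 h in TBST with 5% milk/5% BSA, probed overnight at 4 °C with primary (1:1000), then HRP secondary (1:1000). ECL detection; densitometry values annotated on the blot.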

U266 MM cells = assay: Cyto-ID autophagy assay; assay type: cell-based, Human; details: U266, 1 μM
Summary of the method: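 U266 cells exposed to 1 μM test compound or vehicle for 6 h at 37 °C, washed, then stained 30 min in the dark with Cyto-ID Green plus DAPI (100 ng/ml) in 1% FBS assay buffer. Flow cytometry gave MFI and % Cyto-ID+ in live singlet cells. Confocal imaging (Hoechst/Cyto-ID) gave mean cytoplasmic intensity per group, compared by Kruskal–Wallis.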

[1] = tested on: MM cells (5TGM1, 8226, and U266); assay: MTS assay on MM cells; assay type: cell-based
Summary of the method: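 MM lines grown at 37 °C in RPMI 1640 with 10% heat-inactivated FBS plus pen/strep and plated at 2 × 10^5 cells/mL (96-well) or 3 × 10^5 cells/mL (384-well). Exposed to test compound or vehicle (HPβCD or DMSO) for 48 h. MTS absorbance read at 490 nm after 2 h at 37 °C; mean of technical replicates; three independent experiments.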

Cc1[nH]c(/C=C2\C(=O)Nc3ccccc32)c(C)c1CCC(=O)O [SU6668]
ULK3 protein levels (ULK3): does not impact

Cc1sc2c(c1C)C(c1ccc(Cl)cc1)=N[C@@H](CC(=O)OC(C)(C)C)c1nnc(C)n1-2 [JQ1]
autophagy (Cyto-ID) (U266 MM cells): had no effect; also recorded: did not impact autophagy

N#CC[C@H](C1CCCC1)n1cc(-c2ncnc3[nH]ccc23)cn1 [ruxolitinib]
cell survival in vitro [1]: had no effect; also recorded: not affected

— article PMC13601514 (Nature Communications, 2026)
